Results as given in article PMC5395305 (Bioorganic & medicinal chemistry letters, 2017).
Blank lines part the entries; values can stand above or below the compound they belong to.

How the values were obtained:
[1] = system: bleomycin-induced dermal fibrosis; settings: mice, 14 days of IP dosing, 100 mg/kg bid; cited from earlier work
[2] = Stability to incubation with mouse liver microsomes; format: in vitro ADME; settings: relative to 1
[3] = system: ACTA2 expression; test: ACTA2 mRNA expression; format: cell-based; settings: Homo sapiens, Fibroblast, 24 h, read-out: ACTA2 (%ctrl), inhibition of ACTA2 expression (percent control), TGF-β-stimulated human dermal fibroblasts, 10 μM, 24 hrs, mean of n=3
[4] = system: conjunctival fibrosis (scar tissue formation); settings: preclinical model of conjunctival fibrosis; ref 18 (Yu-Wai-Man et al); cited from earlier work
[5] = system: bleomycin-induced dermal fibrosis; test: Bleomycin-induced dermal fibrosis in mice; format: in vivo; settings: PO 50 mg/kg qd, 14 days, vs bleomycin treatment alone
Procedure, shortened: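 Three groups of mice (n=8) were treated daily for 14 days. Controls received intracutaneous PBS. The bleomycin group received intracutaneous bleomycin with concurrent oral gavage of vehicle. The treated group received intracutaneous bleomycin with concurrent oral gavage of test compound at 50 mg/kg. Read-outs were dermal thickness and hydroxyproline content, each compared with bleomycin alone.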

[6] = system: Rho/MRTF/SRF pathway (SRE.L promoter luciferase reporter); test: Inhibition of Gα12-stimulated SRE.Luciferase activity in HEK293T cells; format: cell-based
Procedure, shortened: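 HEK293T cells were transfected with a luciferase reporter driven by the MRTF-selective SRE.L promoter. Reporter activity was Gα12-stimulated, and inhibition of luciferase signal by test compound was measured. Values are means of n ≥ 3.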

SMILES: O=C(Nc1ccc(Cl)cc1)C1CCCN(C(=O)c2cccc(-c3ccco3)c2)C1 (centres unmarked) [Cmpd 1]
Effect on development of bleomycin-induced dermal fibrosis [1]: can attenuate the development of bleomycin-induced dermal fibrosis

Lengthening of half-time in MLM (factor) [2]: three
SMILES: O=C(Nc1ccc(Cl)cc1)C1CN(C(=O)c2cccc(-c3ccco3)c2)CC(F)(F)C1 (centres unmarked) [Cmpd 8a]
mrna remaining at 10 µM [3]: 9% | Effect on scar tissue formation [4]: prevent scar tissue formation

SMILES: O=C(Nc1ccc(Cl)cc1)C1CN(C(=O)c2cccc(-c3ccncc3)c2)CC(F)(F)C1 (centres unmarked) [Cmpd 8f]
Reduction of bleomycin-induced increase in dermal thickness [5]: −55% | Reduction of bleomycin-induced increase in hydroxyproline content [5]: −62%

SMILES: C=C1CC(C(=O)Nc2ccc(Cl)cc2)CN(C(=O)c2cccc(-c3ccco3)c2)C1 (centres unmarked) [Cmpd 23]
Improvement of SRE.L potency ([6]; relative to 5-carbonyl/parent series): ~10 fold

SMILES: CN(C(=O)C1CCCN(C(=O)c2cccc(-c3ccco3)c2)C1)c1ccc(Cl)cc1 (centres unmarked) [Cmpd 26]
Reduction of SRE.L activity ([6]; relative to 1): 10 fold
